Data published in ChEMBL document CHEMBL4765251, “Efficient identification of novel anti-glioma lead compounds by machine learning models” (Eur J Med Chem, 2020).
Activity calls are given as the source filed them. No cut-off for these calls is given here.

Assays:
[1] = Nephrotoxicity in C57BL/6 mouse xenografted with C57BL/6 mouse GL261 cells assessed as serum creatinine level at 100 mg/kg, po or ip administered once daily for 10 days starting from 7 days post tumor cell inoculation and measured on day 17 (reference value: 0.4 +/- 0.3 mg/dl); assay type: toxicity, organism-based; details: in vivo, 240 h, dose 100 mg/kg/day, time 10 day
[2] = system: C6; test: Antiproliferative activity against rat C6 cells assessed as cell growth inhibition preincubated with NAC for 1 hr prior to compound challenge and measured after 72 hrs by SRB assay; assay type: functional, cell-based
Outline: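 C6 cells were pretreated with 2 mM N-acetylcysteine for 1 h, then exposed to compound for 72 h. Viability was measured by SRB assay relative to DMSO-treated controls. Auranofin served as the reference thiol-reactive control.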

[3] = Toxicity in C57BL/6 mouse xenografted with C57BL/6 mouse GL261 cells assessed as mortality at 100 mg/kg, po administered via gavage once daily for 10 days starting from 7 days post tumor cell inoculation; assay type: organism-based; details: in vivo, 240 h, dose 100 mg/kg/day, time 10 day
Outline: (§1)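 Orthotopic model: 5x10^4 GL261 cells in 2 µL serum-free DMEM injected into the right hemisphere of 60-day-old male and female C57BL/6 mice (17-25 g) under ketamine/xylazine. Treatment began 7 days later, n=9 per group. Compound was given in 0.9% saline with 10% DMSO and 0.3% Tween-80, as 100 µL ip or 200 µL by gavage. Body weight change (final minus initial) and mortality were monitored.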

[4] = system: U-251; test: Antiproliferative activity against human U251MG cells assessed as cell growth inhibition measured after 72 hrs by SRB assay; assay type: functional, cell-based; details: U-251, 72 h
[5] = Toxicity in C57BL/6 mouse xenografted with C57BL/6 mouse GL261 cells at 100 mg/kg, po administered via gavage once daily for 10 days starting from 7 days post tumor cell inoculation; assay type: organism-based; details: in vivo, 240 h, dose 100 mg/kg/day, time 10 day; outline: as §1
[6] = system: GL261; test: Antitumor activity against C57BL/6 mouse GL261 cells xenografted in C57BL/6 mouse assessed as reduction in tumor volume at 10 to 100 mg/kg, po administered via gavage once daily for 10 days starting from 7 days post tumor cell inoculation and measured on day 17; assay type: functional, organism-based; details: dose 10-100 mg/kg/day, time 10.0 day
Outline: (§2)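 GL261 cells (5x10^4 in 2 µL DMEM) were injected into the right hemisphere of 60-day-old male and female C57BL/6 mice (17-25 g) under ketamine/xylazine. From day 7, mice received compound once daily for 10 days (n=9 per group), by gavage (200 µL) or ip (100 µL). Vehicle was 0.9% saline with 10% DMSO and 0.3% Tween-80. Tumor volume was taken as the summed segmented areas of three H&E coronal sections.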

[7] = Toxicity in C57BL/6 mouse xenografted with C57BL/6 mouse GL261 cells assessed as mortality at 100 mg/kg, ip administered once daily for 10 days starting from 7 days post tumor cell inoculation; assay type: organism-based; details: in vivo, 240 h, dose 100 mg/kg/day, time 10 day; outline: as §1
[8] = (§3) Inhibition of TrxR in rat liver assessed as reduction in TNB formation using DTNB and NADPH as substrate preincubated with enzyme for 15 mins followed by NADPH addition by absorbance based analysis; assay type: tissue-based
Outline: (§4)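 TrxR activity was measured at 37 °C in 100 mM potassium phosphate pH 7.0 with 2 mg/mL DTNB and 0.01 mg/mL enzyme. Enzyme was preincubated for 15 min with compound or DMSO, then the reaction was started with 0.2 mg/mL NADPH. TNB formation was followed at 412 nm (ε 13.6 mM-1 cm-1). Assays were run in duplicate, with enzyme-free blanks subtracted.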

[9] = species: Rattus norvegicus; test: as §3; assay type: tissue-based; outline: as §4
[10] = Toxicity in C57BL/6 mouse xenografted with C57BL/6 mouse GL261 cells assessed as body weight at 100 mg/kg, po administered via gavage once daily for 10 days starting from 7 days post tumor cell inoculation; assay type: organism-based; details: in vivo, 240 h, dose 100 mg/kg/day, time 10 day; outline: as §1
[11] = Hematological toxicity in C57BL/6 mouse xenografted with C57BL/6 mouse GL261 cells assessed as WBC level in blood at 100 mg/kg, po or ip administered once daily for 10 days starting from 7 days post tumor cell inoculation and measured on day 17 (reference value: 8.6 +/- 1.6x10^3/uL); assay type: organism-based; details: in vivo, 240 h, dose 100 mg/kg/day, time 10 day
[12] = Toxicity in C57BL/6 mouse xenografted with C57BL/6 mouse GL261 cells at 100 mg/kg, ip administered once daily for 10 days starting from 7 days post tumor cell inoculation; assay type: organism-based; details: in vivo, 240 h, dose 100 mg/kg/day, time 10 day; outline: as §1
[13] = Selectivity index, ratio of CC50 for Wistar rat astrocytes to EC50 for human U-251 MG cells
Outline: (§5)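 Selectivity index is astrocyte CC50 divided by the glioma-line EC50, both from 72 h SRB assays. No index is given when astrocyte cytotoxicity could not be calculated at the highest concentration tested.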

[14] = Hepatotoxicity in C57BL/6 mouse xenografted with C57BL/6 mouse GL261 cells assessed as serum ALT level at 100 mg/kg, po or ip administered once daily for 10 days starting from 7 days post tumor cell inoculation and measured on day 17 (reference value: 7.6 +/- 4.2 U/L); assay type: toxicity, organism-based; details: in vivo, 240 h, dose 100 mg/kg/day, time 10 day
[15] = Selectivity index, ratio of CC50 for Wistar rat astrocytes to EC50 for human U87MG cells; outline: as §5
[16] = Cytotoxicity against Wistar rat astrocytes assessed as cell growth inhibition measured after 72 hrs by SRB assay; assay type: cell-based, Astrocyte
Outline: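 Primary astrocytes taken from the cortex of 2-day-old Wistar rats by mechanical dissociation, grown on poly-L-lysine in high-glucose DMEM and treated at 90% confluence (12-15 days). Exposed to 0.1-100 µM for 72 h, then SRB assay with absorbance read at 510 nm against DMSO controls. Mean ± SD of three independent assays.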

[17] = system: U-87 MG; test: Antiproliferative activity against human U87MG cells assessed as cell growth inhibition measured after 72 hrs by SRB assay; assay type: functional, cell-based, U-87MG ATCC
Outline: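 U87MG human glioma cells grown in DMEM with 10% FBS at 37 °C, used up to 30 passages and treated at 40-50% confluence. Exposed to 0.1-100 µM for 72 h, with DMSO at most 0.1% final. TCA-fixed, stained with SRB, dye solubilized in Tris pH 10.5, read at 510 nm, expressed as % of DMSO controls. Mean ± SD of three independent assays.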

[18] = system: C6; test: Antiproliferative activity against rat C6 cells assessed as cell growth inhibition measured after 72 hrs in presence of 0.0001 to 0.001% Triton X-100 by SRB assay; assay type: functional, cell-based
Outline: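 Rat C6 glioma cells were incubated for 72 h in medium with no detergent or with 0.0001% or 0.001% Triton X-100, as a check for aggregation-based cytotoxicity. Viability was read by SRB assay and an EC50 was derived from concentration-response curves. Mean ± SD of three independent assays.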

[19] = system: C6; test: Antiproliferative activity against rat C6 cells assessed as cell growth inhibition measured after 72 hrs by SRB assay; assay type: functional, cell-based; details: C6, 72 h
[20] = Hematological toxicity in C57BL/6 mouse xenografted with C57BL/6 mouse GL261 cells assessed as blood glucose level at 100 mg/kg, po or ip administered once daily for 10 days starting from 7 days post tumor cell inoculation and measured on day 17 (reference value: 108 +/- 13 mg/dl); assay type: organism-based; details: in vivo, 240 h, dose 100 mg/kg/day, time 10 day
[21] = Toxicity in C57BL/6 mouse xenografted with C57BL/6 mouse GL261 cells assessed as body weight at 100 mg/kg, ip administered once daily for 10 days starting from 7 days post tumor cell inoculation; assay type: organism-based; details: in vivo, 240 h, dose 100 mg/kg/day, time 10 day; outline: as §1
[22] = Selectivity index, ratio of CC50 for Wistar rat astrocytes to EC50 for rat C6 cells; outline: as §5
[23] = species: Rattus norvegicus; test: Inhibition of TrxR in rat liver assessed as reduction in TNB formation using DTNB and NADPH as substrate at 100 uM preincubated with enzyme for 15 mins followed by NADPH addition by absorbance based analysis; assay type: tissue-based; outline: as §4
[24] = Hematological toxicity in C57BL/6 mouse xenografted with C57BL/6 mouse GL261 cells assessed as hematocrit level in blood at 100 mg/kg, po or ip administered once daily for 10 days starting from 7 days post tumor cell inoculation and measured on day 17 (reference value: 44.5 +/- 1.8%); assay type: organism-based; details: in vivo, 240 h, dose 100 mg/kg/day, time 10 day
[25] = Hepatotoxicity in C57BL/6 mouse xenografted with C57BL/6 mouse GL261 cells assessed as serum ALP level at 100 mg/kg, po or ip administered once daily for 10 days starting from 7 days post tumor cell inoculation and measured on day 17 (reference value: 19.1 +/- 8.9 U/L); assay type: toxicity, organism-based; details: in vivo, 240 h, dose 100 mg/kg/day, time 10 day
[26] = Antitumor activity against C57BL/6 mouse GL261 cells xenografted in C57BL/6 mouse assessed as reduction in tumor volume at 100 mg/kg, ip administered once daily for 10 days starting from 7 days post tumor cell inoculation and measured on day 17; assay type: functional; details: C57BL/6, GL261, ip, 240 h, time 10 day; outline: as §2
[27] = system: Astrocyte; test: Cytotoxicity against Wistar rat astrocytes assessed as cell growth inhibition at 100 uM measured after 72 hrs by SRB assay; assay type: cell-based
[28] = system: GL261; test: Antitumor activity against C57BL/6 mouse GL261 cells xenografted in C57BL/6 mouse assessed as reduction in tumor volume at 20 mg/kg, ip administered once daily for 10 days starting from 7 days post tumor cell inoculation and measured on day 17; assay type: functional, organism-based; details: dose 20.0 mg/kg/day, time 10.0 day
[29] = system: GL261; test: Antitumor activity against C57BL/6 mouse GL261 cells xenografted in C57BL/6 mouse assessed as reduction in tumor volume at 20 mg/kg, po administered via gavage once daily for 10 days starting from 7 days post tumor cell inoculation and measured on day 17; assay type: functional, organism-based; details: dose 20.0 mg/kg/day, time 10.0 day

SMILES	Activity [1] [mg/dL]	Activity [2]	Activity [3]	EC50 [4] [µM]	Activity [5]	Activity [6]	Activity [7]	Activity [10]	Activity [11]	Activity [12]	Ratio CC50/EC50 [13]	Activity [14] [U/L]	Ratio CC50/EC50 [15]	CC50 at 72 h [16] [µM]	EC50 [17] [µM]	Activity [18]	EC50 [19] [µM]	Activity [20] [mg/dL]	Activity [21]	Ratio CC50/EC50 [22]	other results
CCCCc1ccc(C(=O)/C=C/c2ccc([N+](=O)[O-])o2)cc1	0.3	inactive	Non-Toxic	3.9	Non-Toxic	inactive	Non-Toxic	Non-Toxic	9.5 10^3 /uL	Non-Toxic	10.6	19.8	7.1	41.2	5.8	Active	1.7	94	Non-Toxic	24.2	IC50 [8]: 25 µM; inhibition [9]: Dose-dependent effect; inhibition [23]: 80.7%; Activity [24]: 45.5%; Activity [25]: 22.2 U/L
O=C(/C=C/c1ccc([N+](=O)[O-])o1)c1cccc(Br)c1	0.5	inactive	Non-Toxic	5.8	Non-Toxic	inactive	Non-Toxic	Non-Toxic	9.2 10^3 /uL	Non-Toxic	6.1	9.9	5.2	35.6	6.8	Active	1.4	109	Non-Toxic	25.4	inhibition in vivo at 100 mg/kg/day [26]: 41.3%; inhibition [23]: 78.7%; Activity [24]: 45.3%; Activity [25]: 20.6 U/L
Cn1nnc2c(C(N)=O)ncn2c1=O [TEMOZOLOMIDE]	–	–	–	> 200	–	–	–	–	–	–	–	–	–	–	> 200	–	60.5	–	–	–	Activity [27]: Non-Toxic; Activity [28]: Active; Activity [29]: inactive
Cc1cccc(C(=O)/C=C/c2ccc([N+](=O)[O-])o2)c1	0.4	inactive	Non-Toxic	2.3	Non-Toxic	inactive	Non-Toxic	Non-Toxic	8.4 10^3 /uL	Non-Toxic	22.7	6.2	15.8	52.2	3.3	Active	2.1	108	Non-Toxic	24.8	inhibition in vivo at 100 mg/kg/day [26]: 43.8%; IC50 [8]: 25 µM; inhibition [9]: Dose-dependent effect; inhibition [23]: 95.2%; Activity [24]: 46%; Activity [25]: 20.3 U/L
